Screening data (PubChem)
Only some compounds are listed: those with a hit (about 2.9% of all), similar ones and a draw of the others.
APOBEC3G inh – APOBEC3G (human) deaminase inhibition. Q9HC16. recombinant A3G, ssDNA deamination FAM/TAMRA fluorescence. inhibition, % at 20 µM. 0.28% of 330,000 active. AID 493012;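 active = inhibition of at least 40% at 20 µM, with no more than 30% in the related APOBEC3A deaminase screen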
APOBEC3A inh – blocks human APOBEC3A ssDNA deamination; recombinant A3A, FAM/TAMRA ssDNA deamination fluorescence; inhibition, % at 20 µM; P31941; AID 493011; 0.41% of 330,000 active;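 active = at least 40% inhibition at 20 µM here, with at most 30% in a related deaminase screen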
Target sequence (P31941 whole entry, looked up): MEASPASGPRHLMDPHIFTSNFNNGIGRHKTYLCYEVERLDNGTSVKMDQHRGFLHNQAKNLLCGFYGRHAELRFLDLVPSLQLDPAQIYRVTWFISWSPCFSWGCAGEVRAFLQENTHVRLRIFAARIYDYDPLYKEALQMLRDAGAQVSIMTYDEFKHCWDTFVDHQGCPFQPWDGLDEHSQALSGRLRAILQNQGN
HCV NS3 hel inh – HCV NS3 helicase inhibition; NS3 helicase DNA unwinding, Cy5 molecular beacon fluorescence; inhibition, % at 10.9 µM; AID 1800; 0.56% of 290,000 active;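 active = inhibition above the mean of all tested compounds plus 3 SD, set per campaign, cut at about 35% in these data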
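Material: hepatitis C virus NS3 helicase domain fragment enzyme; measured by: Cy5 fluorescence, 0 and 60 min reads; control set: DMSO and thioflavine S; incubation: 60 min unwinding reaction at 25 °C after ATP addition; read-out basis: % inhibition from 60/0 min fluorescence ratio, DMSO 0%, thioflavine S 100%; repeats: singlicate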
core dimer inh – blocks dimerization of HCV core protein; inhibition, % at 5 µM; AID 1899; 0.33% of 300,000 active; TR-FRET GST/Flag-core106 dimerization, 1536-well;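 active = inhibition above the mean of all tested compounds plus 3 SD, set per screening campaign, cut at about 45% in these data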
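Assay system: tagged HCV core106 pair (GST and Flag); medium: KF-containing HEPES buffer, pH 7.45, DTT, CHAPS, BSA; also added: Eu donor and XL665 acceptor anti-tag antibodies; dosing: 5 µM single dose; timing: compound-protein-antibody incubation 4 h at 22.5 °C; signal: TR-FRET 671 and 617 nm emission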
PRMT1 inh – inhibitors of human PRMT1. 1.3% of 370,000 active. Q99873. AID 652257. inhibition, % at 2.79 µM. recombinant PRMT1, activity-based probe fluorescence polarization;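 active = inhibition above about 21% made by adding two undisclosed values, limit read from the data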
ABHD5 PLIN5 PPI – inhibitors of human ABHD5-perilipin-5 interaction | Split G. princeps luciferase complementation, luminescence, 4 h | Q00G26+Q8WTS1 | 0.78% of 360,000 active | AID 602281 | inhibition, % at 4 µM;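 active = inhibition above the mean inhibition across every tested compound plus 3 SD, cut at about 22% in these data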
A3G conf – APOBEC3G (human) deaminase inhibition, confirmed | shares compounds with APOBEC3G inh | recombinant A3G ssDNA deaminase, UDG/FAM-TAMRA fluorescence | inhibition, % at 20 µM | 72% of 890 active | AID 493152;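 active = inhibition reaching a set limit in any replicate at 20 µM, the limit being 80% of the first screen's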
UDG ctr A3G – counter-screen for APOBEC3G inhibitors: E. coli UDG; shares compounds with APOBEC3G inh; 710 tested, under 10 active; UDG counterscreen, FAM/TAMRA oligo fluorescence; inhibition, % at 20 µM;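 active = compounds giving 40% or more inhibition at 20 µM in any one of the three replicates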;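 also: inhibitors lower the FAM signal released by uracil excision and alkaline cleavage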
ABHD5-PLIN5 conf – ABHD5-PLIN5 interaction inhibition, confirmed; shares compounds with ABHD5 PLIN5 PPI; inhibition, % at 4 µM; biochemical ABHD5-PLIN5 interaction, luminescence; 67% of 2,200 active; in the data active = inhibition above about 23%
HNF4 split-luc – counter-screen for ABHD5-PLIN5 inhibitors: HNF4 split-luciferase | inhibition, % at 4 µM | HNF4 dimerization, luminescence, biochemical | shares compounds with ABHD5 PLIN5 PPI | 77% of 2,200 active;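 active = mean inhibition across replicate wells exceeding the computed hit threshold, cut at about 13% in these data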;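 also: light from luciferase halves that rejoin when HNF4 fusion proteins dimerize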
Target sequence (P41235 whole entry, looked up, the tested form may be a part): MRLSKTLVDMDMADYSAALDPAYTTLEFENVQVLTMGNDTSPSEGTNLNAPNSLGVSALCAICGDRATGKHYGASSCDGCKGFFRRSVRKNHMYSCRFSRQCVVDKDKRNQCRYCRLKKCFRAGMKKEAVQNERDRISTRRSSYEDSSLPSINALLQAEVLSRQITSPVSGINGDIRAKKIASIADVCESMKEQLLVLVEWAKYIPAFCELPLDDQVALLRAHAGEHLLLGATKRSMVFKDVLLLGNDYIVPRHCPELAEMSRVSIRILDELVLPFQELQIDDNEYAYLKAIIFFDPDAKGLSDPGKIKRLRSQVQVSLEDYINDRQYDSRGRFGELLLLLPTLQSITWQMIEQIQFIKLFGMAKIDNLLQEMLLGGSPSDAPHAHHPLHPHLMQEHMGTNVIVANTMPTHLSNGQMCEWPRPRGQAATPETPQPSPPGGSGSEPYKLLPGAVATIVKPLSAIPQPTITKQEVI
PRMT1 confirm – confirmation of human PRMT1 inhibitors | shares compounds with PRMT1 inh | recombinant His-PRMT1, activity-based probe fluorescence polarization | inhibition, % at 2.79 µM | 42% of 3,300 active | AID 687036;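 active = mean inhibition across replicates above the hit cutoff derived for the earlier primary screen, cut at about 22% in these data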
Each line names hits and unclear results; the compound was inactive in the other large screens (follow-up assays come after a bar, where shown).

O=C(NC(=S)Nc1ccc(NC(=O)c2ccccc2)cc1)c1ccc(F)cc1	none
C=C(C)C(=O)Nc1cccc(C2=NOC3(C2)C[C@@H](C(N)=O)N(C(=O)C2(C)CC2)C3)c1 (some centres undefined)	APOBEC3G inh 89 (no result: HCV NS3 hel inh) | A3G conf 94
CCOC(=O)Cc1csc(-n2sc3ccccc3c2=O)n1	APOBEC3G inh 81, core dimer inh 59, PRMT1 inh 88 | A3G conf 84 | UDG ctr A3G inactive | PRMT1 confirm 89
CCCC(C)c1nnc(NC(=O)c2cc(C(=O)OC)cc([N+](=O)[O-])c2)s1 (centres undefined)	APOBEC3G inh 60, PRMT1 inh 29 | A3G conf 73 | UDG ctr A3G inactive | PRMT1 confirm 54
Cc1cc(C)n2c(=S)[nH]nc2n1	APOBEC3G inh 92, PRMT1 inh 56 | A3G conf 90 | UDG ctr A3G inactive | PRMT1 confirm 91
CN(C)CCNc1nc(-c2ccccc2F)c2sccc2n1	none (no result: APOBEC3G inh, APOBEC3A inh, HCV NS3 hel inh, core dimer inh)
CN1CCN(C(=S)C(=O)Nc2ccc(Br)cc2)CC1	APOBEC3G inh 80, PRMT1 inh 72 | A3G conf 70 | UDG ctr A3G inactive | PRMT1 confirm 72
COc1cc(N=c2ssnc2Cl)cc(OC)c1OC	APOBEC3G inh 72, PRMT1 inh 97, ABHD5 PLIN5 PPI 61 | A3G conf 93 | UDG ctr A3G inactive | ABHD5-PLIN5 conf 68 | HNF4 split-luc 103 | PRMT1 confirm 90
CCOc1ccc(N2C(=O)CC(Sc3n[nH]c(-c4ccccc4)n3)C2=O)cc1 (centres undefined)	APOBEC3G inh 46, PRMT1 inh 32 | A3G conf 47 | UDG ctr A3G inactive | PRMT1 confirm 52
O=C(c1ccccc1)N1CCN(C(=O)N2CCOCC2)CC1	none
C[C@H](O)[C@@H]1C(=O)N2CCc3c([nH]c4cccc(-c5ccccc5)c34)[C@@H]2C[C@@H]1N(C)C(=O)c1ccco1	none (no result: APOBEC3G inh, APOBEC3A inh, HCV NS3 hel inh, core dimer inh, ABHD5 PLIN5 PPI)
S=c1[nH]nc(-c2ccco2)n1/N=C/c1ccccn1	APOBEC3G inh 59 (no result: PRMT1 inh, ABHD5 PLIN5 PPI) | A3G conf 83 | UDG ctr A3G inactive
CN1OC[C@@H]2CN(C(=S)NCCc3ccccc3)[C@H](c3ccc(-n4ccnc4)cc3)C[C@@H]21	none (no result: APOBEC3G inh, APOBEC3A inh, HCV NS3 hel inh, core dimer inh)
Cc1ccc(/C=C/C(=O)NC2CCCCCCC2)o1	APOBEC3G inh 50, PRMT1 inh 50, ABHD5 PLIN5 PPI 50 | A3G conf 38 | UDG ctr A3G inactive | ABHD5-PLIN5 conf 55 | HNF4 split-luc 71 | PRMT1 confirm 59
Cc1ccc(NC(=O)c2ccc(Cl)c(N3C(=O)C=CC3=O)c2)cc1	APOBEC3G inh 46, PRMT1 inh 92, ABHD5 PLIN5 PPI 39 | A3G conf 53 | UDG ctr A3G inactive | PRMT1 confirm 89
Cc1cccc(OCCCC(=O)NNC(=O)CCN2CCN(c3ccccc3)CC2)c1	none (no result: HCV NS3 hel inh)
COCCCn1c(=NC(=O)c2ccccc2)c(C#N)cc2c(=O)n3cccc(C)c3nc21	APOBEC3G inh 46, PRMT1 inh 31 | A3G conf inactive | UDG ctr A3G inactive | PRMT1 confirm inactive
CC(/C=N/n1c(-c2ccc(C)cc2)n[nH]c1=S)=C\c1ccco1	none
C=CCn1c(CSc2ccccc2[N+](=O)[O-])n[nH]c1=S	APOBEC3G inh 46, core dimer inh 65, PRMT1 inh 25 | A3G conf 68 | UDG ctr A3G inactive | PRMT1 confirm inactive
Cc1ccc(-c2cn3c(=S)[nH]nc3s2)cc1	APOBEC3G inh 80, PRMT1 inh 26 | A3G conf 66 | UDG ctr A3G inactive | PRMT1 confirm inactive
Cc1ccc(-n2nc(C)c3c2OC(N)=C(C#N)C3c2ccco2)cc1 (centres undefined)	none
CC(C)CCNC(=O)C1CC(c2ccccc2[N+](=O)[O-])=NO1 (centres undefined)	none (no result: HCV NS3 hel inh)
CC(=O)Nc1ccc(C=NNc2ccc([N+](=O)[O-])cc2S(=O)(=O)Nc2ccccc2C(=O)O)cc1	none (no result: HCV NS3 hel inh, core dimer inh)
N#Cc1cc2c([nH]c1=S)CCCC2	APOBEC3G inh 67, PRMT1 inh 32 | A3G conf 78 | UDG ctr A3G inactive | PRMT1 confirm inactive
CC(C)=CC(=O)OCC(=O)Nc1ccc(SC(F)F)cc1	none
CCn1c(/C=C/c2ccccc2)nc2ccccc21	none
COc1ccc(N2C(=O)CC(Sc3n[nH]c(-c4ccccc4)n3)C2=O)cc1 (centres undefined)	APOBEC3G inh 53, PRMT1 inh 30 | A3G conf 62 | UDG ctr A3G inactive | PRMT1 confirm 75
COc1cc(NC(=O)CSc2nc(C)cc(=O)[nH]2)cc(OC)c1	none (no result: APOBEC3G inh, APOBEC3A inh, HCV NS3 hel inh, core dimer inh, ABHD5 PLIN5 PPI)
C=CCC1(C)C(=O)N(c2ccccc2)c2ccccc21 (centres undefined)	ABHD5 PLIN5 PPI 31.6 | ABHD5-PLIN5 conf inactive | HNF4 split-luc inactive
N#Cc1c(-c2ccncc2)c2c([nH]c1=S)CCCC2	APOBEC3G inh 46, PRMT1 inh 37 | A3G conf 85 | UDG ctr A3G inactive | PRMT1 confirm inactive
O=C(Nc1ccc(NC(=O)c2ccco2)cc1)c1ccco1	none
CCNc1nc(SC(C)C(=O)OC)nc(N(C)C)n1 (centres undefined)	none
CCOC(=O)CNC(=O)N(CCOC)CC1CCCN(C2Cc3ccccc3C2)C1 (centres undefined)	none
CCOC(=O)c1sc(NC(=O)C(C)C)c(C#N)c1C	APOBEC3G inh 57, PRMT1 inh 29 | A3G conf 64 | UDG ctr A3G inactive | PRMT1 confirm inactive
COc1ccc(C)cc1NC(=O)C1CCN(S(=O)(=O)c2ccc3c(c2)NC(=O)CO3)CC1	none
CCN(CC)c1ccc(NC(=O)c2cccc(C)c2)cc1S(=O)(=O)Nc1ccccc1OC	APOBEC3G inh 49, PRMT1 inh 34 | A3G conf 54 | UDG ctr A3G inactive | PRMT1 confirm inactive
COc1ccc(S(=O)(=O)N(C)C[C@@H]2Oc3c(NC(=O)Nc4cccc5ccccc45)cccc3C(=O)N([C@@H](C)CO)C[C@H]2C)cc1	none (no result: APOBEC3G inh, APOBEC3A inh, HCV NS3 hel inh, core dimer inh, ABHD5 PLIN5 PPI)
CCOC(=O)c1ccc(N/C=C/C(=O)C(C)(C)C)cc1	none
c1cc2c(cc1C1CCCCC1)c1c3n2CCCNC3CCC1 (centres undefined)	ABHD5 PLIN5 PPI 27 | ABHD5-PLIN5 conf inactive | HNF4 split-luc inactive
COCCNC(=O)C1(C)CCCN(Cc2ccc(-n3ccnc3)cc2)C1 (centres undefined)	none (no result: APOBEC3G inh, APOBEC3A inh, HCV NS3 hel inh, core dimer inh)
